# Key:
# Format in all cases: physicochemical
# [1] = Antioxidant activity assessed as superoxide anion radical scavenging activity at 40 uM measured as rate constant recorded every min for 7 mins by nitroblue tetrazolium assay (reference value: 0.188 +/- 0.001 /min)
# Outline: (§1)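 Superoxide came from hypoxanthine/xanthine oxidase (2 mM HPX, 0.56 U·mL−1 XOD stocks) with 0.34 mM NBT in 50 mM phosphate buffer pH 7.4. A560 was read every minute for 7 min. Pseudo-first-order rate constant k1 and final NBTH2 absorbance (t → ∞) came from curve-fitting absorbance vs time, with antioxidant at 40, 80 or 160 μM.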
# [2] = Antioxidant activity assessed as hydroxyl radical scavenging activity at 1.5 uM by ESR spin trapping assay
# Outline: (§2)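 Hydroxyl radicals came from Fenton reaction (H2O2, EDTA, FeSO4 to start) with DMPO spin trap. Samples in ACN (stocks 0.03–0.3 mM) gave final 1.5, 2.5, 5.0 or 15.0 μM; ACN alone served as control. ESR signal was taken as the ratio of the DMPO adduct second-singlet amplitude to the TEMPO (2 μM, daily reference) first-singlet amplitude.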
# [3] = Antioxidant activity assessed as DPPH radical scavenging activity measured as rate constant after 10 secs by UV-visible spectrophotometry; details: 10 s
# Outline: (§3)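 DPPH radical decay, antioxidant at 1.67, 16.7 or 60.0 μM. After 10 s of mixing with DPPH, A517 was read at once and then every 15 s for 5 min. The second-order rate constant k and the plateau absorbance (t → ∞) came from curve-fitting absorbance vs time under global second-order kinetics.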
# [4] = Antioxidant activity assessed as superoxide anion radical scavenging activity at 80 uM measured as rate constant recorded every min for 7 mins by nitroblue tetrazolium assay (reference value: 0.188 +/- 0.001 /min); outline: as §1
# [5] = Antioxidant activity assessed as superoxide anion radical scavenging activity at 160 uM measured as absorbance (t > infinity) recorded every min for 7 mins by nitroblue tetrazolium assay (reference value: 1.9 +/- 0.01); outline: as §1
# [6] = Antioxidant activity assessed as hydroxyl radical scavenging activity at 5 uM by ESR spin trapping assay; outline: as §2
# [7] = Antioxidant activity assessed as DPPH radical scavenging activity at 1.67 uM measured as absorbance (t -> infinity) after 10 secs by UV-visible spectrophotometry; details: 10 s; outline: as §3
# [8] = Antioxidant activity assessed as superoxide anion radical scavenging activity at 80 uM measured as absorbance (t > infinity) recorded every min for 7 mins by nitroblue tetrazolium assay (reference value: 1.9 +/- 0.01); outline: as §1
# [9] = Antioxidant activity assessed as hydroxyl radical scavenging activity at 2.5 uM by ESR spin trapping assay; outline: as §2
# [10] = Antioxidant activity assessed as DPPH radical scavenging activity at 16.7 uM measured as absorbance (t -> infinity) after 10 secs by UV-visible spectrophotometry; details: 10 s; outline: as §3
# [11] = Antioxidant activity assessed as superoxide anion radical scavenging activity at 160 uM measured as rate constant recorded every min for 7 mins by nitroblue tetrazolium assay (reference value: 0.188 +/- 0.001 /min); outline: as §1
# [12] = Antioxidant activity assessed as hydroxyl radical scavenging activity at 15 uM by ESR spin trapping assay; outline: as §2
# [13] = Antioxidant activity assessed as DPPH radical scavenging activity at 60 uM measured as absorbance (t -> infinity) after 10 secs by UV-visible spectrophotometry; details: 10 s; outline: as §3
# [14] = Antioxidant activity assessed as superoxide anion radical scavenging activity at 40 uM measured as absorbance (t > infinity) recorded every min for 7 mins by nitroblue tetrazolium assay (reference value: 1.9 +/- 0.01); outline: as §1
# [15] = Antioxidant activity assessed as superoxide anion radical scavenging activity measured as rate constant recorded every min for 7 mins by nitroblue tetrazolium assay; outline: as §1
Structure (SMILES),K [1] [min⁻¹],Activity [2] [%],K [3] [M⁻¹ s⁻¹],K [4] [min⁻¹],Activity [5],Activity [6] [%],Activity [7],Activity [8],Activity [9] [%],Activity [10],K [11] [min⁻¹],Activity [12] [%],Activity [13],Activity [14],Activity [15]
CCOC(=O)/C=C/c1ccc(O)c(OC)c1 [ETHYL FERULATE],0.14,19,13000,0.16,1.6,36,0.992,1.7,29,0.851,0.13,42,0.58,1.9,–
COc1cc(/C=C/C(=O)O[C@H]2CC[C@@]3(C)C(=CC[C@H]4[C@@H]5CC[C@H]([C@H](C)CCCC(C)C)[C@@]5(C)CC[C@@H]43)C2)ccc1O,0.17,24,12000,0.11,1.82,30,1.245,1.71,24,0.979,0.11,40,0.74,1.76,Dose-dependent effect
COc1cc(/C=C/C(=O)O[C@H]2CC[C@@]3(C)C(=CC[C@H]4[C@@H]5CC[C@H]([C@H](C)CC[C@@H](C)C(C)C)[C@@]5(C)CC[C@@H]43)C2)ccc1O,0.17,21,13000,0.18,1.19,29,1.273,1.4,25,1.045,0.13,39,0.7,1.65,Dose-dependent effect
CC[C@H](CC[C@@H](C)[C@H]1CC[C@H]2[C@@H]3CC[C@H]4C[C@@H](OC(=O)/C=C/c5ccc(O)c(OC)c5)CC[C@]4(C)[C@H]3CC[C@]12C)C(C)C,0.14,22,15000,0.21,1.47,28,1.156,1.35,25,0.991,0.14,40,0.64,1.85,–

# Results, then the compound that gave them:
K [1] [min⁻¹],Activity [2] [%],K [3] [M⁻¹ s⁻¹],K [4] [min⁻¹],Activity [5],Activity [6] [%],Activity [7],Activity [8],Activity [9] [%],Activity [10],K [11] [min⁻¹],Activity [12] [%],Activity [13],Activity [14],Activity [15],Structure (SMILES)
0.2,23,12000,0.14,1.03,33,1.232,1.4,26,0.913,0.19,40,0.53,1.27,–,COc1cc(/C=C/C(=O)O)ccc1O [FERULATE]
–,–,120000,–,–,–,–,–,–,–,–,–,–,–,–,Oc1cccc(O)c1O [PYROGALLOL]
0.19,20,13000,0.19,1.16,31,1.298,1.38,24,0.944,0.13,43,0.64,1.64,Dose-dependent effect,CC[C@H](CC[C@@H](C)[C@H]1CC[C@H]2[C@@H]3CC=C4C[C@@H](OC(=O)/C=C/c5ccc(O)c(OC)c5)CC[C@]4(C)[C@H]3CC[C@]12C)C(C)C
0.13,23,18000,0.19,1.57,34,1.198,1.47,27,1.091,0.13,43,0.79,1.89,–,COc1cc(/C=C/C(=O)O[C@H]2CC[C@@]3(C)[C@@H](CC[C@@H]4[C@@H]3CC[C@]3(C)[C@@H]([C@H](C)CC[C@@H](C)C(C)C)CC[C@@H]43)C2)ccc1O
0.18,23,12000,0.11,1.78,30,1.144,1.76,26,1.01,0.11,44,0.72,1.68,Dose-dependent effect,CC[C@H](/C=C/[C@@H](C)[C@H]1CC[C@H]2[C@@H]3CC=C4C[C@@H](OC(=O)/C=C/c5ccc(O)c(OC)c5)CC[C@]4(C)[C@H]3CC[C@]12C)C(C)C
0.15,19,14000,0.15,1.6,36,1.008,1.72,31,0.896,0.14,43,0.57,1.9,–,COC(=O)/C=C/c1ccc(O)c(OC)c1

# From ChEMBL document CHEMBL3797046, “Antioxidant Activity of Individual Steryl Ferulates from Various Cereal Grain Sources” (J Nat Prod, 2016)
